Measured values: ChEMBL document CHEMBL4321807, “Cyanine-Gemcitabine Conjugates as Targeted Theranostic Agents for Glioblastoma Tumor Cells” (J Med Chem, 2019)
Calls of active or inactive are those of the source. The rule behind the calls is not given here.

Key:
U-87 MG [1] = assay: Cytotoxicity against human U87 cells assessed as reduction in cell viability at 0.001 to 10 uM incubated for 72 hrs by AlamarBlue assay; type: functional, cell-based; conditions: U-87MG ATCC
Procedure, shortened: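 U87 cells, grown in DMEM/F12 with 10% FBS, seeded at 5000/well and left overnight. Compounds added in protein-free hybridoma medium (PFHM II) to final 0.001–10 μM and incubated 72 h at 37 °C. Viability read by AlamarBlue, 2 h, fluorescence Ex/Em 560/590 nm. IC50 taken relative to the lowest concentration beyond which no further cell death occurs.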

[2] = Drug localization in mitochondria of human U87 cells at 20 uM incubated for 45 mins by Mitotracker staining-based confocal fluorescence microscopy; type: ADME; conditions: u-87mg atcc, 0.75 h
Procedure, shortened: (§1)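 U87 cells seeded at 10 000/well in imaging chambers and left overnight. Exposed to 20 μM compound in FluoroBrite DMEM for 45 min at 37 °C, then washed with HBSS. Stained 15 min with LysoTracker (1:10 000) or MitoTracker (1:15 000), plus NucBlue nuclear stain. Imaged live by confocal microscopy at 60×, dye excited at 633 nm. Colocalization scored by Pearson's correlation coefficient.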

[3] = Drug localization in lysosome of human U87 cells at 20 uM incubated for 45 mins by Lysotracker staining-based confocal fluorescence microscopy; type: ADME; conditions: u-87mg atcc, 0.75 h; procedure, shortened: as §1
U-87 MG [4] = assay: Cytotoxicity against human U87 cells assessed as reduction in cell viability incubated for 72 hrs by AlamarBlue assay; type: functional, cell-based, U-87MG ATCC
[5] = Half life of compound in human U87 tumor homogenate at 50 uM measured upto 72 hrs by HPLC analysis; type: ADME, U-87MG ATCC
Procedure, shortened: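 Tumor homogenate prepared from U87 xenograft tissue in RIPA buffer (on ice), clarified by centrifugation and 0.2 μm filtration. Compound at 50 μM incubated at 37 °C for up to 72 h. Samples run on analytical C4 HPLC (5–90% MeCN gradient, 0.1% TFA) with 780 nm absorbance. Peak area normalized over time.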

[6] = Time taken for drug metabolism in mouse serum at 50 uM by HPLC analysis; type: ADME, cell-free
Procedure, shortened: (§2)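 Compound at 50 μM in commercial mouse serum at 37 °C. Followed by C4 HPLC with 780 nm absorbance; the metabolite was identified by MS and by coelution with a synthesized standard. Variant conditions: protease/phosphatase inhibitor cocktail premixed at 10% in serum, or incubation at low temperature.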

[7] = Half life in mouse serum at 50 uM incubated for 360 mins by HPLC analysis; type: ADME, cell-free; procedure, shortened: as §2
[8] = (§3) Drug metabolism in mouse serum assessed as 2-((E)-2-((E)-2-((2-Carboxyethyl)thio)-3-(2-((E)-1-(5-carboxypentyl)-3,3-dimethylindolin-2-ylidene)ethylidene)cyclohex-1-en-1-yl)vinyl)-1-(5-carboxypentyl)-3,3-dimethyl-3H-indol-1-ium chloride formation at 50 uM by HPLC analysis; type: ADME, cell-free; procedure, shortened: as §2
[9] = as §3, with “uM in presence of protease and phosphatase” for “uM”; type: ADME, cell-free; procedure, shortened: as §2
[10] = Drug metabolism in mouse serum assessed as 2-((E)-2-((E)-2-((2-Carboxyethyl)thio)-3-(2-((E)-1-(5-carboxypentyl)-3,3-dimethylindolin-2-ylidene)ethylidene)cyclohex-1-en-1-yl)vinyl)-1-(5-carboxypentyl)-3,3-dimethyl-3H-indol-1-ium chloride formation at low temperature at 50 uM by HPLC analysis; type: ADME, cell-free; procedure, shortened: as §2
LN-18 = assay: Cytotoxicity against human LN18 cells assessed as reduction in cell viability at 0.0001 to 10 uM incubated for 72 hrs by AlamarBlue assay; type: functional, cell-based
Procedure, shortened: (§4)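 LN18 and LN229 cells in DMEM with 5% FBS; HEK293 in DMEM/F12 with 10% FBS. Seeded at 2500/well and left overnight. Compounds added in PFHM II to final 0.0001–10 μM for 72 h. Viability by AlamarBlue, fluorescence Ex/Em 560/590 nm.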

LN-229 = assay: Cytotoxicity against human LN229 cells assessed as reduction in cell viability at 0.0001 to 10 uM incubated for 72 hrs by AlamarBlue assay; type: functional, cell-based; procedure, shortened: as §4
HEK293 = assay: Cytotoxicity against human HEK293 cells assessed as reduction in cell viability at 0.0001 to 10 uM incubated for 72 hrs by AlamarBlue assay; type: cell-based; conditions: hek293, 72 h; procedure, shortened: as §4
U-87 MG [11] = assay: Antitumor activity against luciferase and RFP reporter expressing human U87 cells xenografted in Fox1nu mouse assessed as decrease in tumor burden at 10 mg/kg, iv administered at day 4 and day 8 post inoculation and six injections weekly measured after 5 weeks by bioluminescence imaging analysis; type: functional, organism-based; conditions: U-87MG ATCC
[12] = Toxicity in […] mouse xenografted with luciferase and RFP reporter expressing human U87 cells assessed as effect on body weight at 10 mg/kg, iv administered at day 4 and day 8 post inoculation and six injections weekly measured after 5 weeks; type: organism-based; conditions: in vivo, 840 h
[13] = Drug uptake in Fox1nu mouse xenografted with luciferase and RFP reporter expressing human U87 cells assessed as increase in fluorescence signal in liver at 10 mg/kg, iv measured after 30 mins post drug administration by fluorescence imaging analysis; type: ADME, organism-based; conditions: in vivo, 0.5 h
Procedure, shortened: (§5)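 Xenograft mice carried subcutaneous U87-RFP-LUC flank tumors. Each received 10 mg/kg by retro-orbital i.v. injection in vehicle (2% DMSO, 9% ethanol, 9% BSA in PBS). Whole-body NIR fluorescence (ex 745/em 840 nm, radiant efficiency) imaged on IVIS under isoflurane at set times after injection. For organ signal, tumor and organs were dissected and imaged ex vivo.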

[14] = Drug uptake in Fox1nu mouse xenografted with luciferase and RFP reporter expressing human U87 cells assessed as increase in fluorescence signal in tumor at 10 mg/kg, iv measured after 30 mins post drug administration by fluorescence imaging analysis; type: ADME, organism-based; conditions: in vivo, 0.5 h; procedure, shortened: as §5
[15] = Drug uptake in Fox1nu mouse xenografted with luciferase and RFP reporter expressing human U87 cells assessed as increase in fluorescence signal in at retro-orbital vein at 10 mg/kg, iv measured after 30 mins post drug administration by fluorescence imaging analysis; type: ADME, organism-based; conditions: in vivo, 0.5 h; procedure, shortened: as §5
[16] = Drug uptake in Fox1nu mouse xenografted with luciferase and RFP reporter expressing human U87 cells assessed as decrease in drug residual at 10 mg/kg, iv measured […] post drug administration by fluorescence imaging analysis relative to control; type: ADME, organism-based; conditions: in vivo, 48 h, in the assay text read “48 hrs” for “24 hrs”; procedure, shortened: as §5
[17] = Drug uptake in Fox1nu mouse xenografted with luciferase and RFP reporter expressing human U87 cells assessed as decrease in drug residual at 10 mg/kg, iv measured at 144 hrs post drug administration by fluorescence imaging analysis relative to control; type: ADME, organism-based; conditions: in vivo; procedure, shortened: as §5
[18] = Drug uptake in tumor of Fox1nu mouse xenografted with luciferase and RFP reporter expressing human U87 cells at 10 mg/kg, iv measured after 2 hrs post drug administration by fluorescence imaging analysis; type: ADME, organism-based, Neoplasm, U-87MG ATCC; conditions: in vivo; procedure, shortened: as §5
[19] = Drug uptake in small intestine of Fox1nu mouse xenografted with luciferase and RFP reporter expressing human U87 cells assessed as decrease in drug residual at 10 mg/kg, iv measured after 2 hrs post drug administration by fluorescence imaging analysis; type: ADME, organism-based, U-87MG ATCC; conditions: in vivo; procedure, shortened: as §5
[20] = Drug uptake in large intestine of Fox1nu mouse xenografted with luciferase and RFP reporter expressing human U87 cells at 10 mg/kg, iv measured after 2 hrs post drug administration by fluorescence imaging analysis; type: ADME, organism-based, U-87MG ATCC; conditions: in vivo; procedure, shortened: as §5
[21] = Drug uptake in tumor of Fox1nu mouse xenografted with luciferase and RFP reporter expressing human U87 cells at 10 mg/kg, iv measured after 2 days post drug administration by fluorescence imaging analysis; type: ADME, organism-based, Neoplasm, U-87MG ATCC; conditions: in vivo, 48 h; procedure, shortened: as §5
[22] = Drug uptake in kidney of Fox1nu mouse xenografted with luciferase and RFP reporter expressing human U87 cells at 10 mg/kg, iv measured after 2 hrs post drug administration by fluorescence imaging analysis; type: ADME, organism-based, U-87MG ATCC; conditions: in vivo; procedure, shortened: as §5
[23] = Drug uptake in liver of Fox1nu mouse xenografted with luciferase and RFP reporter expressing human U87 cells at 10 mg/kg, iv measured after 2 hrs post drug administration by fluorescence imaging analysis; type: ADME, organism-based, U-87MG ATCC; conditions: in vivo; procedure, shortened: as §5
[24] = Drug uptake in lung of Fox1nu mouse xenografted with luciferase and RFP reporter expressing human U87 cells at 10 mg/kg, iv measured after 2 hrs post drug administration by fluorescence imaging analysis; type: ADME, organism-based, U-87MG ATCC; conditions: in vivo; procedure, shortened: as §5
[25] = Drug uptake in liver of Fox1nu mouse xenografted with luciferase and RFP reporter expressing human U87 cells at 10 mg/kg, iv measured after 2 days post drug administration by fluorescence imaging analysis; type: ADME, organism-based, U-87MG ATCC; conditions: in vivo, 48 h; procedure, shortened: as §5
[26] = Drug uptake in kidney of Fox1nu mouse xenografted with luciferase and RFP reporter expressing human U87 cells at 10 mg/kg, iv measured after 2 days post drug administration by fluorescence imaging analysis; type: ADME, organism-based, U-87MG ATCC; conditions: in vivo, 48 h; procedure, shortened: as §5
U-87 MG [27] = assay: Antitumor activity against luciferase and RFP reporter expressing human U87 cells xenografted in Fox1nu mouse assessed as decrease in tumor size at 10 mg/kg, iv administered at day 4 and day 8 post inoculation and six injections weekly measured after 5 weeks by bioluminescence imaging analysis; type: functional, organism-based; conditions: U-87MG ATCC
[28] = Half life in mouse serum; type: ADME, cell-free

CC1(C)C(/C=C/C2=C(SCCC(=O)Nc3ccn([C@H]4C[C@H](O)[C@@H](CO)O4)c(=O)n3)C(=C/C=C3/N(CCCCS(=O)(=O)O)c4ccccc4C3(C)C)/CCC2)=[N+](CCCCS(=O)(=O)O)c2ccccc21
Activity (U-87 MG [1]): Active

CC1(C)C(/C=C/C2=C(SCCC(=O)Nc3ccn([C@@H]4O[C@H](CO)[C@@H](O)C4(F)F)c(=O)n3)C(=C/C=C3/N(CCCCS(=O)(=O)O)c4ccccc4C3(C)C)/CCC2)=[N+](CCCCS(=O)(=O)O)c2ccccc21.[Cl-]
Drug uptake [2]: Active
Drug uptake [3]: Active
IC50 (U-87 MG [4]): 20.7 nM

CC1(C)C(/C=C/C2=C(SCCC(=O)Nc3ccn([C@@H]4O[C@H](CO)[C@@H](O)C4(F)F)c(=O)n3)C(=C/C=C3/N(CCCCCC(=O)O)c4ccccc4C3(C)C)/CCC2)=[N+](CCCCS(=O)(=O)O)c2ccccc21.[Cl-]
Drug uptake [2]: Not Active

CCCN1/C(=C/C=C2\CCCC(/C=C/C3=[N+](CCC)c4ccccc4C3(C)C)=C2SCCC(=O)Nc2ccn([C@H]3C[C@H](O)[C@@H](CO)O3)c(=O)n2)C(C)(C)c2ccccc21
IC50 (U-87 MG [4]): 3400 nM

CC1(C)C(/C=C/C2=C(Cl)C(=C/C=C3/N(CCCCS(=O)(=O)O)c4ccccc4C3(C)C)/CCC2)=[N+](CCCCS(=O)(=O)O)c2ccccc21.[Cl-]
Drug uptake [2]: Active
Drug uptake [3]: Active

CC1(C)C(/C=C/C2=C(SCCC(=O)Nc3ccn([C@@H]4O[C@H](CO)[C@@H](O)C4(F)F)c(=O)n3)C(=C/C=C3/N(CCCCCC(=O)O)c4ccccc4C3(C)C)/CCC2)=[N+](CCCCCC(=O)O)c2ccccc21.[Cl-]
Drug uptake [2]: Active
Drug uptake [3]: Active
IC50 (U-87 MG [4]): 20.9 nM
half-life at 50 µM [5]: 60 h
Time [6]: 3 h
half-life at 50 µM [7]: 1 h
Drug metabolism [8]: Metabolite_Detected
Drug metabolism [9]: Metabolite_Notdetected
Drug metabolism [10]: Metabolite_Notdetected
Activity (LN-18): Active
Activity (LN-229): Active
Activity (HEK293): Toxic
Activity (U-87 MG [11]): Active
Activity [12]: Non-Toxic
Drug uptake [13]: Active
Drug uptake [14]: Active
Drug uptake [15]: Active
fold change (FC) [16]: 10
fold change (FC) [17]: 100
Drug uptake [18]: Active
Drug uptake [19]: Active
Drug uptake [20]: Active
Drug uptake [21]: Active
Drug uptake [22]: Active
Drug uptake [23]: Active
Drug uptake [24]: Active
Drug uptake [25]: Active
Drug uptake [26]: Active

O=C(CCS)Nc1ccn([C@@H]2O[C@H](CO)[C@@H](O)C2(F)F)c(=O)n1
IC50 (U-87 MG [4]): 11 nM

CCCN1/C(=C/C=C2\CCCC(/C=C/C3=[N+](CCC)c4ccccc4C3(C)C)=C2SCCC(=O)Nc2ccn([C@@H]3O[C@H](CO)[C@@H](O)C3(F)F)c(=O)n2)C(C)(C)c2ccccc21.[Cl-]
Drug uptake [2]: Active
Drug uptake [3]: Active

CC1(C)C(/C=C/C2=C(SCCC(=O)Nc3ccn([C@H]4C[C@H](O)[C@@H](CO)O4)c(=O)n3)C(=C/C=C3/N(CCCCCC(=O)O)c4ccccc4C3(C)C)/CCC2)=[N+](CCCCCC(=O)O)c2ccccc21
Activity (U-87 MG [1]): Active

Nc1ccn([C@@H]2O[C@H](CO)[C@@H](O)C2(F)F)c(=O)n1 [GEMCITABINE]
IC50 (U-87 MG [4]): 8.2 nM
Activity (U-87 MG [11]): Active
Activity [12]: Non-Toxic
Activity (U-87 MG [27]): inactive

CC1(C)C(/C=C/C2=C(Cl)C(=C/C=C3/N(CCCCCC(=O)O)c4ccccc4C3(C)C)/CCC2)=[N+](CCCCCC(=O)O)c2ccccc21.[Cl-]
Drug uptake [2]: Active
Drug uptake [3]: Active
half-life [28]: 0.6 h

CCCN1/C(=C/C=C2\CCCC(/C=C/C3=[N+](CCC)c4ccccc4C3(C)C)=C2Cl)C(C)(C)c2ccccc21.[Cl-]
Drug uptake [2]: Active
Drug uptake [3]: Active
IC50 (U-87 MG [4]): 7100 nM

CC1(C)C(/C=C/C2=C(Cl)C(=C/C=C3/N(CCCCCC(=O)O)c4ccccc4C3(C)C)/CCC2)=[N+](CCCCS(=O)(=O)O)c2ccccc21.[Cl-]
Drug uptake [2]: Active
Drug uptake [3]: Active
